Holding throughout (assay type): functional
For test [1], the system named is Staphylococcus aureus. The experiment in a line: Antibacterial activity against Staphylococcus aureus RN4220 with rplC G152D and D159Y mutation. The method in brief:
(§1)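 Second-step mutants came from the first-step L3 G152D RN4220 mutant. An overnight culture (2 x 10^9 CFU total) was plated on LB agar with 10 µg/ml tiamulin. Colonies were recultured on 10 µg/ml tiamulin to confirm resistance. L3 was sequenced after colony PCR.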

Test [2] has as its system Staphylococcus aureus. Put plainly: Antibacterial activity against Staphylococcus aureus RN4220 with rplC G152D mutation. The method in brief: (§2)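 Spontaneous first-step mutants of S. aureus RN4220. An overnight brain heart infusion culture was plated on LB agar with 1.0 µg/ml tiamulin. Colonies were patched to drug-free LB for 16 h at 37°C, then replica plated on LB agar with 1, 5, 10 and 20 µg/ml tiamulin. The rplC (L3) mutation was identified by colony PCR and sequencing.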

For test [3], the system named is Staphylococcus aureus. The experiment in a line: Antibacterial activity against Staphylococcus aureus RN4220 with rplC G155R mutation. The method in brief: as §2
Test [4] has as its system Staphylococcus aureus. The experiment in a line: Antibacterial activity against Staphylococcus aureus 2A1-7 with rplC G152D, D159Y and unmapped mutation. Put shortly:
(§3)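 Third-step mutants: second-step mutants were plated on five other pleuromutilins, each at 2 times its own MIC. Colonies appearing after extended incubation were replated at the selective concentration to confirm resistance. L3 was sequenced by colony PCR. These isolates grow very slowly; colonies form on blood agar only after more than 72 h.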

The test system of test [5] is Staphylococcus aureus. Put plainly: Antibacterial activity against Staphylococcus aureus 2A1-1 fast2 with rplC D159Y and unmapped mutation. The method in brief: (§4)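 Fast-growing variants of slow third-step mutants. Single colonies were streaked on unsupplemented LB agar and held more than 3 days at 37°C. At least 2 fast-growing colonies per mutant were purified on LB agar, then taken for MIC testing and sequencing.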

For test [6], the system named is Staphylococcus aureus. Put plainly: Antibacterial activity against Staphylococcus aureus RN4220 with rplC G152D, D159Y and G144R mutation. The method in brief: as §3
Test [7] deals with Staphylococcus aureus. Put plainly: Antibacterial activity against Staphylococcus aureus RN4220 with rplC S158L mutation. Put shortly: as §2
The subject of test [8] is Staphylococcus aureus. Put plainly: Antibacterial activity against Staphylococcus aureus 2A1-1 with rplC G152D, D159Y and unmapped mutation. Put shortly: as §3
Test [9] deals with Staphylococcus aureus. Put plainly: Antibacterial activity against Staphylococcus aureus RN4220 with rplC G152D, D159Y, G155R and A150T mutation. Put shortly: as §3
Test [10] concerns Staphylococcus aureus. Put plainly: Antibacterial activity against Staphylococcus aureus 2A1-7 fast1 with rplC D159Y and unmapped mutation. The method in brief:
as §4

Test [11] deals with Staphylococcus aureus. Put plainly: Antibacterial activity against Staphylococcus aureus 2A1-8 with rplC G152D, D159Y and unmapped mutation. Put shortly: as §3
In test [12] the test system is Staphylococcus aureus. Put plainly: Antibacterial activity against Staphylococcus aureus 2A1-1 fast1 with rplC D159Y and unmapped mutation. Put shortly:
as §4

In test [13] the test system is Staphylococcus aureus. Put plainly: Antibacterial activity against Staphylococcus aureus RN4220 with rplC D159Y mutation. The method in brief:
as §2

Test [14] has as its system Staphylococcus aureus. The experiment in a line: Antibacterial activity against Staphylococcus aureus RN4220 with rplC G152D, D159Y and G155R mutation. The method in brief: as §3
The subject of test [15] is Staphylococcus aureus. The experiment in a line: Antibacterial activity against wild type Staphylococcus aureus RN4220.
For test [16], the system named is Staphylococcus aureus. Put plainly: Antibacterial activity against Staphylococcus aureus 2A1-7 fast2 with rplC D159Y and unmapped mutation. Put shortly:
as §4

In test [17] the test system is Staphylococcus aureus. Put plainly: Antibacterial activity against Staphylococcus aureus RN4220 with rplC G152D, D159Y, G155R and H134N mutation. Put shortly: as §3
The subject of test [18] is Staphylococcus aureus. The experiment in a line: Antibacterial activity against Staphylococcus aureus RN4220 with rplC G152D and G155R mutation. Put shortly:
as §1

MIC data for six compounds are collected here from ChEMBL document CHEMBL1144468, “Stepwise exposure of Staphylococcus aureus to pleuromutilins is associated with stepwise acquisition of mutations in rplC and minimally affects susceptibility to retapamulin” (2007).

In general, MIC refers to the least concentration at which growth counts as inhibited.

≈ marks a conversion by molar mass, not a printed value.

Take `C=C[C@]1(C)C[C@@H](OC(=O)CSCCN(CC)CC)[C@]2(C)[C@H](C)CC[C@]3(CCC(=O)[C@H]32)[C@@H](C)[C@@H]1O` [TIAMULIN]: the MIC turned out to be 16 µg/mL (≈ 32.4 µM) against Staphylococcus aureus [1]; 4 µg/mL (≈ 8.1 µM) with Staphylococcus aureus [2]; 4 µg/mL (≈ 8.1 µM) with Staphylococcus aureus [3]; 64 µg/mL (≈ 130 µM) with Staphylococcus aureus [4]; 2 µg/mL (≈ 4.05 µM) against Staphylococcus aureus [5]; 32 µg/mL (≈ 64.8 µM) with Staphylococcus aureus [6]. Moreover, the MIC amounted to 2 µg/mL (≈ 4.05 µM) in the test on Staphylococcus aureus [7]; 64 µg/mL (≈ 130 µM) with Staphylococcus aureus [8]; 4 µg/mL (≈ 8.1 µM) in the test with Staphylococcus aureus [9]; 2 µg/mL (≈ 4.05 µM) against Staphylococcus aureus [10]; 32 µg/mL (≈ 64.8 µM) in the test on Staphylococcus aureus [11]; 2 µg/mL (≈ 4.05 µM) against Staphylococcus aureus [12]. Moreover, the MIC is 4 µg/mL (≈ 8.1 µM) with Staphylococcus aureus [13]; > 64 µg/mL against Staphylococcus aureus [14]; 0.25 µg/mL (≈ 0.506 µM) with Staphylococcus aureus [15]; 2 µg/mL (≈ 4.05 µM) in the test with Staphylococcus aureus [16]; 2 µg/mL (≈ 4.05 µM) in the test with Staphylococcus aureus [17]; 16 µg/mL (≈ 32.4 µM) with Staphylococcus aureus [18].

Consider `CN(C)[C@@H]1C(O)=C(C(N)=O)C(=O)[C@@]2(O)C(O)=C3C(=O)c4c(O)cccc4[C@@](C)(O)[C@H]3C[C@@H]12` [TETRACYCLINE], for which the MIC against Staphylococcus aureus [1] is 0.25 µg/mL (≈ 0.563 µM); in the test on Staphylococcus aureus [2], 0.25 µg/mL (≈ 0.563 µM); with Staphylococcus aureus [3], 0.25 µg/mL (≈ 0.563 µM); in the test with Staphylococcus aureus [4], ≤ 0.06 µg/mL; in the test on Staphylococcus aureus [5] it was 0.25 µg/mL (≈ 0.563 µM); against Staphylococcus aureus [6], 0.25 µg/mL (≈ 0.563 µM). Also, the MIC with Staphylococcus aureus [7] is 0.25 µg/mL (≈ 0.563 µM); in the test on Staphylococcus aureus [8] it was ≤ 0.06 µg/mL; in the test with Staphylococcus aureus [9], 0.25 µg/mL (≈ 0.563 µM); against Staphylococcus aureus [10] it was 0.25 µg/mL (≈ 0.563 µM); against Staphylococcus aureus [11] it was ≤ 0.06 µg/mL; against Staphylococcus aureus [12], 0.25 µg/mL (≈ 0.563 µM). For the same compound, the MIC in the test with Staphylococcus aureus [13], against Staphylococcus aureus [14], in the test with Staphylococcus aureus [15], against Staphylococcus aureus [16], in the test on Staphylococcus aureus [17] and with Staphylococcus aureus [18] was 0.25 µg/mL (≈ 0.563 µM) throughout.

For `C/C(=C\C(=O)OCCCCCCCCC(=O)O)C[C@@H]1OC[C@H](C[C@@H]2O[C@H]2[C@@H](C)[C@H](C)O)[C@@H](O)[C@H]1O` [MUPIROCIN], the MIC with Staphylococcus aureus [1], against Staphylococcus aureus [2], with Staphylococcus aureus [3], with Staphylococcus aureus [6], in the test on Staphylococcus aureus [7] and against Staphylococcus aureus [9] was 0.06 µg/mL (≈ 0.12 µM) each time. Moreover, the MIC against Staphylococcus aureus [13], against Staphylococcus aureus [14], against Staphylococcus aureus [15], against Staphylococcus aureus [17] and in the test with Staphylococcus aureus [18] was 0.06 µg/mL (≈ 0.12 µM) each time.

As to `C=C[C@]1(C)C[C@@H](OC(=O)CS[C@@H]2C[C@H]3CC[C@@H](C2)N3C)[C@]2(C)[C@H](C)CC[C@]3(CCC(=O)[C@H]32)[C@@H](C)[C@@H]1O` [RETAPAMULIN], the MIC stood at 1 µg/mL (≈ 1.93 µM) with Staphylococcus aureus [1]; 0.25 µg/mL (≈ 0.483 µM) against Staphylococcus aureus [2]; 0.5 µg/mL (≈ 0.966 µM) against Staphylococcus aureus [3]; 8 µg/mL (≈ 15.5 µM) against Staphylococcus aureus [4]; 0.25 µg/mL (≈ 0.483 µM) against Staphylococcus aureus [5]; 4 µg/mL (≈ 7.73 µM) against Staphylococcus aureus [6]. Further, the MIC was determined as 0.25 µg/mL (≈ 0.483 µM) in the test on Staphylococcus aureus [7]; 8 µg/mL (≈ 15.5 µM) in the test with Staphylococcus aureus [8]; 0.25 µg/mL (≈ 0.483 µM) against Staphylococcus aureus [9]; 0.25 µg/mL (≈ 0.483 µM) in the test on Staphylococcus aureus [10]; 2 µg/mL (≈ 3.86 µM) against Staphylococcus aureus [11]; 0.25 µg/mL (≈ 0.483 µM) in the test on Staphylococcus aureus [12]. The MIC was 0.25 µg/mL (≈ 0.483 µM) with Staphylococcus aureus [13]; 4 µg/mL (≈ 7.73 µM) with Staphylococcus aureus [14]; ≤ 0.06 µg/mL with Staphylococcus aureus [15]; 0.25 µg/mL (≈ 0.483 µM) in the test on Staphylococcus aureus [16]; 0.125 µg/mL (≈ 0.241 µM) against Staphylococcus aureus [17]; 1 µg/mL (≈ 1.93 µM) with Staphylococcus aureus [18].

As to `C[C@H]1COc2c(N3CCN(C)CC3)c(F)cc3c(=O)c(C(=O)O)cn1c23.C[C@H]1COc2c(N3CCN(C)CC3)c(F)cc3c(=O)c(C(=O)O)cn1c23.O` [LEVOFLOXACIN], the MIC against Staphylococcus aureus [1] was determined as 0.25 µg/mL; in the test with Staphylococcus aureus [2], 0.5 µg/mL; in the test on Staphylococcus aureus [3], 0.5 µg/mL; with Staphylococcus aureus [4], 0.25 µg/mL; against Staphylococcus aureus [5] it was 0.25 µg/mL; in the test on Staphylococcus aureus [6], 0.25 µg/mL. The MIC in the test with Staphylococcus aureus [7] was determined as 0.5 µg/mL; against Staphylococcus aureus [8], 0.25 µg/mL; in the test with Staphylococcus aureus [9], 0.125 µg/mL; in the test on Staphylococcus aureus [10], 0.25 µg/mL; in the test on Staphylococcus aureus [11], 0.25 µg/mL; in the test with Staphylococcus aureus [12], 0.5 µg/mL. Further, the MIC in the test on Staphylococcus aureus [13] was 0.5 µg/mL; against Staphylococcus aureus [14], 0.25 µg/mL; against Staphylococcus aureus [15] it was 0.5 µg/mL; against Staphylococcus aureus [16], 0.25 µg/mL; with Staphylococcus aureus [17], 0.5 µg/mL; against Staphylococcus aureus [18], 0.25 µg/mL.

For the compound `O=C(N[C@H](CO)[C@H](O)c1ccc([N+](=O)[O-])cc1)C(Cl)Cl` [CHLORAMPHENICOL], the MIC with Staphylococcus aureus [1] amounted to 8 µg/mL (≈ 24.8 µM); against Staphylococcus aureus [2] it was 8 µg/mL (≈ 24.8 µM); against Staphylococcus aureus [3] it was 8 µg/mL (≈ 24.8 µM); against Staphylococcus aureus [4], 4 µg/mL (≈ 12.4 µM); against Staphylococcus aureus [5], 8 µg/mL (≈ 24.8 µM); with Staphylococcus aureus [6], 8 µg/mL (≈ 24.8 µM). Further, the MIC in the test with Staphylococcus aureus [7] stood at 4 µg/mL (≈ 12.4 µM); against Staphylococcus aureus [8], 8 µg/mL (≈ 24.8 µM); in the test with Staphylococcus aureus [9], 8 µg/mL (≈ 24.8 µM); against Staphylococcus aureus [10], 8 µg/mL (≈ 24.8 µM); in the test on Staphylococcus aureus [11] it was 4 µg/mL (≈ 12.4 µM); in the test on Staphylococcus aureus [12], 8 µg/mL (≈ 24.8 µM). In addition, the MIC in the test on Staphylococcus aureus [13] came out at 4 µg/mL (≈ 12.4 µM); against Staphylococcus aureus [14], 4 µg/mL (≈ 12.4 µM); against Staphylococcus aureus [15], 4 µg/mL (≈ 12.4 µM); in the test with Staphylococcus aureus [16], 8 µg/mL (≈ 24.8 µM); against Staphylococcus aureus [17] it was 8 µg/mL (≈ 24.8 µM); in the test with Staphylococcus aureus [18], 8 µg/mL (≈ 24.8 µM).
